# In the library only some 1.8% were active in any assay of this set; here they are far more common.
# M5 antag – CHRM5 antagonism in calcium assay; P08912; CHO-hM5 cells, Fluo-8 calcium fluorescence, ACh EC80; inhibition, % at 3 µM; hit rate 0.59% among 360,000;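 active = inhibition above a per-plate cutoff, the mean of that plate's test compounds plus 3 SD, cut at about 27% in these data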;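 also: 0% = acetylcholine EC80 with DMSO and 100% = DMSO without agonist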
# M4 antag – antagonists of human muscarinic M4 receptor (CHRM4). hit rate 0.73% among 360,000. inhibition, % at 3 µM. AID 624125. CHO-hM4 cells, ACh EC80, Fluo-8 calcium fluorescence. P08173;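 active = inhibition above its plate's cutoff, the mean inhibition of sample wells plus 3 SD, cut at about 27% in these data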;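 also: 0% = acetylcholine EC80 with DMSO and 100% = DMSO without agonist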
# Target sequence (P08173 whole entry, looked up): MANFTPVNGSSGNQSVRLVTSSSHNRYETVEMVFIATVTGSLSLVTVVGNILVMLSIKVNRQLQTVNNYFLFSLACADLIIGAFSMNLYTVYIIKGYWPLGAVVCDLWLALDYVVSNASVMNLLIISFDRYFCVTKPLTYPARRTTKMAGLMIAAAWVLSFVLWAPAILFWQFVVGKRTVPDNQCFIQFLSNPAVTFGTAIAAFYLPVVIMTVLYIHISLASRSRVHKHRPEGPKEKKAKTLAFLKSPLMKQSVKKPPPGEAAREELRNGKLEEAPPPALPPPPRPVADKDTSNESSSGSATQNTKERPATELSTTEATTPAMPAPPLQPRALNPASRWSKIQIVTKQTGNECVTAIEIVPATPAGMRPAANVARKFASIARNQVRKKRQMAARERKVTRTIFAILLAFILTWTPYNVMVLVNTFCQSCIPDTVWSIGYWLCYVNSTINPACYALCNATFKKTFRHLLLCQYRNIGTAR
# M5 PAM – CHRM5 positive allosteric modulation; P08912; CHO-K1 hM5, Fluo-8 calcium, ACh EC20 PAM; 0% = ACh EC20, 100% = ACh EC100; activation, % at 3 µM; hit rate 0.3% among 360,000;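 active = activation above the run cutoff, the mean activation of all test compounds plus 3 SD, cut at about 18% in these data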
#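 Replicates: One well per compound, no replicates | System: Human M5 receptor in CHO-K1 cells | Benchmarks: Low control EC20 acetylcholine (0%), high control EC100 acetylcholine (100%) | Probe or stimulus: Acetylcholine, EC20 level | Times: Fluo-8 loading 80 min at 37 °C plus 30 min room temperature | Signal: Intracellular calcium via Fluo-8 fluorescence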
# CHRM4 agonist – CHRM4 agonism in calcium assay | P08173 | CHO-K1 hM4/Gqi5, Fluo-8 calcium fluorescence; vehicle 0%, full acetylcholine response 100% | activation, % at 3 µM | hit rate 0.14% among 360,000;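 active = activation above the run mean over all test wells plus 3 SD, cut at about 32% in these data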;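 also: peak over basal fluorescence ratio per well then scaled between controls; 0% = DMSO wells and 100% = acetylcholine at EC100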
# CHRM5 agonist – agonists of human muscarinic M5 receptor (CHRM5); P08912; activation, % at 3 µM; CHO-K1 hM5 cells, Fluo-8 calcium fluorescence; 0% DMSO wells, 100% maximal acetylcholine response; hit rate 0.19% among 360,000;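 active = activation above the run's mean over test compounds plus 3 SD, cut at about 23% in these data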;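 also: signal is peak over basal fluorescence ratio across the kinetic read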
# CHRM4 PAM – potentiates acetylcholine response at human M4 receptor | CHO-K1 hM4/Gqi5, Fluo-8 calcium fluorescence, ACh EC20; 0% = ACh EC20, 100% = maximal ACh | hit rate 0.4% among 360,000 | activation, % at 3 µM | AID 624126 | P08173;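 active = activation above its plate's cutoff, the mean activation of sample wells plus 3 SD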
# Starred values were filed as active, the others as inactive; + = active, no number.
SMILES,M5 antag,M4 antag,M5 PAM,CHRM4 agonist,CHRM5 agonist,CHRM4 PAM
N/C(=N\OC(=O)CSc1ccccc1)c1ccccn1,0,-1,9,1,-4,21*
CC(=O)c1ccc(OCc2nnn(CC(=O)O)c2-c2ccccc2)cc1,2,5,0,1,-1,0
C=C1c2ccccc2NC(=O)N1c1ccc(C)cc1,-3,9,-1,0,-3,2
C[C@@H]1CN([C@H](C)CO)C(=O)c2cc(C#Cc3ccccc3F)cnc2O[C@@H]1CN(C)S(=O)(=O)c1ccccc1F,-1,-13,0,-1,0,4
Nn1c(SC/C=C/c2ccccc2)nnc1-c1cccnc1,2,28*,3,1,0,7
Cc1ccccc1OCCn1cnc2c(N)ncnc21,4,2,-3,5,3,16*
O=Cc1ccccc1Oc1ccccc1,-1,1,4,0,2,1
OCCC1CN(Cc2nc(-c3ccccc3)cs2)CCN1Cc1ccc(F)cc1 (configuration not stated),9,1,-5,10,3,-1
Cc1ccc(NC(=O)CN2C(=O)NC3(CCCc4ccccc43)C2=O)cc1S(=O)(=O)N1CCOCC1 (configuration not stated),100*,-6,-20,20,-9,-10
CCCCCCc1nc2nc(Cl)c(Cl)nc2[nH]1,-3,3,-2,1,0,-2
Cc1cccc(C)c1NC(=O)CN(C)C(=O)[C@H](C)NC(=O)c1ccco1,8,-8,-3,1,0,24*
CCN(C(=O)CSc1nccc(=O)[nH]1)C1CCCCC1,13,17,6,0,-1,3
O[C@H]1C[C@H](c2ccccc2)N(CC2CCCCC2)C[C@@H]1n1cc(C2CC2)nn1,3,-4,5,-2,0,-7
COc1ccc(C(CNC(=O)c2cc3ccccc3cc2OC)N2CCCC2)cc1 (configuration not stated),-2,-13,20*,9,-1,27
NC(=O)c1ncn([C@@H]2O[C@H](CNCc3cc(Br)ccc3OCc3ccccc3)[C@@H](O)[C@H]2O)n1,-10,-11,3,0,1,10
C=CCC1(CC=C)CCCN1C(=O)c1cc(COc2ccc(F)c(F)c2)on1,8,19,-8,6,-6,-9
CC(=O)Oc1ccc(/C=C(\NC(=O)c2cccc(Br)c2)C(=O)Nc2ccc(C(=O)O)cc2)cc1,8,0,0,0,-2,4
O=C(N/N=C/c1cccc2ccccc12)C(=O)N1CCCC1,0,-12,18*,-2,1,-8
CC(C)(C)c1ccc(NC(=O)c2cc[n+]([O-])cc2)cc1,17,0,0,1,-2,1
COc1ccc(NC(=O)CCNC(=O)C2CCN(S(=O)(=O)c3ccc(OC)cc3)CC2)cc1,13,4,-4,0,-3,-6
CC1(C)O[C@@H]2C[C@H]3[C@@H]4C[C@H](F)C5=CC(=O)C=C[C@]5(C)[C@@]4(F)[C@@H](O)C[C@]3(C)[C@]2(C(=O)CO)O1,6,-15,2,1,2,5
O=c1ccc2c(-c3ccccc3)c3ccc(O)cc3oc-2c1,86*,86*,-26,+,797*,-23
Cc1cccc(C(=O)O/N=C(\N)c2cccc([N+](=O)[O-])c2)c1,-9,11,4,0,0,9
CCOC(=O)c1ccc2ncc(C(=O)OCC)c(NCCCN3CCOCC3)c2c1,-3,3,5,1,-2,5
COc1ccc(-n2c(C)nn(C)c2=O)cc1,-3,9,0,0,2,15
SMILES,M5 antag,M4 antag,M5 PAM,CHRM4 agonist,CHRM5 agonist,CHRM4 PAM
O=c1cc(-c2ccc(O)cc2)oc2ccc(O)cc12,12,12,1,0,-3,42*
COc1ccc(CN2CCC(Cc3ccccc3)CC2)cc1OC,4,0,0,1,-6,-7
COc1ccc(CCC(=O)NCCNC(=O)CCc2ccc(OC)cc2)cc1,0,10,0,1,2,-5
CC(=O)C1=C(c2ccccc2)NC(=S)NC1c1ccc(O)c(O)c1 (configuration not stated),3,-1,26*,0,9,-4
O=C(Nc1ccc(F)cc1)Nc1cc(OCC(F)(F)F)cc(OCC(F)(F)F)c1,30*,19,-18,12,8,-13
O=C1CN(S(=O)(=O)c2ccc(F)cc2)CCN1,14,-4,0,1,2,3
Fc1cccc(F)c1/C=N/NC(=S)Nc1cccnc1,6,11,-3,0,-3,-3
OCCN(CC#CCC(O)(c1ccccc1)C1CCCC1)CCO (configuration not stated),-1,-7,7,1,-13,-1
C1CCC(Nc2nc3nonc3nc2N2CCSCC2)C1,6,7,15,0,0,9
Cc1nc2ccccn2c1C(=O)NNS(=O)(=O)c1ccc(C(C)(C)C)cc1,28*,9,-17,13,6,-1
Cc1ccc(NC(=S)NCCSc2ccc(Cl)cc2)cc1,17,36*,-33,8,-15,-28
CSc1ccc(CN2CCC(Oc3ccc(C(=O)N4CCCC4)cc3)CC2)cc1,8,29*,-8,0,-9,-19
Cc1c(Cl)c([N+](=O)[O-])nn1CCCC(=O)Nc1c(C)n(C)n(-c2ccccc2)c1=O,17,27*,-31,1,-19,-42
CCN1C(=NCCCCO)N[C@@H](c2cccc(F)c2)C(C(=O)OC)=C1C,-1,-11,5,0,-6,23*
CN(C)CC/C=C1\c2ccccc2Sc2ccc(Cl)cc21,100*,98*,-18,9,2,-20
COc1ccc2c(c1)Cc1sc(NC(=O)c3ccccc3)nc1-2,3,-8,4,5,5,18*
CN1C(=S)N(c2cccnc2)C(=O)/C1=C\c1ccc(N(C)C)cc1,31*,11,-21,14,60*,-7
O=C(CC1Sc2ccccc2NC1=O)NCc1ccc(Cl)cc1 (configuration not stated),4,-3,2,1,-1,3

# From PubChem
